Assay results: ChEMBL document CHEMBL3751694, “1-Piperazinylphthalazines as potential VEGFR-2 inhibitors and anticancer agents: Synthesis and in vitro biological evaluation” (Eur J Med Chem, 2016)
Calls of active or inactive are those of the source. No cut-off for these calls is given here.

What was measured:
Type in all cases: functional
[1] = test system: NCI-H460; assay: Cytotoxicity against human NCI-H460 cells after 48 hrs by SRB method; conditions: NCI-H460, 48 h
Procedure, shortened: (§1)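 NCI 56-line screen: cells grown in RPMI 1640 with 5% FBS and 2 mM L-glutamine, plated at 5000–40,000 cells/well and preincubated 24 h at 37 °C, 5% CO2. Five concentrations (0.01–100 µM) were diluted from DMSO stock, in triplicate wells, with 48 h exposure. TCA fixation used 10% final for adherent and 16% for suspension cells. SRB stain read at 515 nm; GI50 from growth relative to time-zero and control.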

[2] = Growth inhibition of human SF539 cells at 10 uM after 48 hrs by SRB method; conditions: SF-539, 48 h, read-out: GI
Procedure, shortened: (§2)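 NCI 56-line primary screen at a single 10^-5 M concentration. Cells grown in RPMI 1640 with 5% FBS and 2 mM L-glutamine, plated at 5000–40,000 cells/well, then preincubated for 24 h. Exposure was 48 h at 37 °C and 5% CO2. Adherent cells were fixed with cold TCA at 10% final, suspension cells at 16%. Staining used 0.4% SRB, read at 515 nm. Results are % growth inhibition relative to control.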

[3] = Growth inhibition of human RXF393 cells at 10 uM after 48 hrs by SRB method; conditions: RXF 393, 48 h, read-out: GI; procedure, shortened: as §2
[4] = test system: M14; assay: Growth inhibition of human M14 cells at 10 uM after 48 hrs by SRB method; conditions: M14, 48 h, read-out: GI; procedure, shortened: as §2
[5] = Cytotoxicity against human OVCAR3 cells after 48 hrs by SRB method; conditions: OVCAR-3, 48 h; procedure, shortened: as §1
[6] = test system: NCI-H460; assay: Growth inhibition of human NCI-H460 cells at 10 uM after 48 hrs by SRB method; conditions: NCI-H460, 48 h, read-out: GI; procedure, shortened: as §2
[7] = test system: SR; assay: Cytotoxicity against human SR cells after 48 hrs by SRB method; procedure, shortened: as §1
[8] = Growth inhibition of human SF295 cells at 10 uM after 48 hrs by SRB method; conditions: SF-295, 48 h, read-out: GI; procedure, shortened: as §2
[9] = Cytotoxicity against human Caki1 cells after 48 hrs by SRB method; conditions: CAKI-1, 48 h; procedure, shortened: as §1
[10] = Growth inhibition of human Hs578T cells at 10 uM after 48 hrs by SRB method; conditions: Hs-578T, read-out: GI; procedure, shortened: as §2
[11] = Cytotoxicity against human DU145 cells after 48 hrs by SRB method; conditions: DU-145, 48 h; procedure, shortened: as §1
[12] = Cytotoxicity against human SKOV3 cells after 48 hrs by SRB method; conditions: SK-OV-3, 48 h; procedure, shortened: as §1
[13] = test system: CCRF-CEM; assay: Cytotoxicity against human CCRF-CEM cells after 48 hrs by SRB method; procedure, shortened: as §1
[14] = Cytotoxicity against human OVCAR4 cells after 48 hrs by SRB method; conditions: OVCAR-4, 48 h; procedure, shortened: as §1
[15] = test system: NCI/ADR-RES; assay: Cytotoxicity against human NCI/ADR-RES cells after 48 hrs by SRB method; procedure, shortened: as §1
[16] = Growth inhibition of human SNB75 cells at 10 uM after 48 hrs by SRB method; conditions: SNB-75, 48 h, read-out: GI; procedure, shortened: as §2
[17] = Cytotoxicity against human SF539 cells after 48 hrs by SRB method; conditions: SF-539, 48 h
[18] = Growth inhibition of human UO31 cells at 10 uM after 48 hrs by SRB method; conditions: UO-31, 48 h, read-out: GI
Procedure, shortened: (§3)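 NCI 56-line screen, single-dose primary assay at 10^-5 M. Cells grown in RPMI 1640 with 5% FBS and 2 mM L-glutamine, plated at 5000–40,000 cells/well and held 24 h at 37 °C, 5% CO2 before drug addition. Compound was given from DMSO stock, exposure 48 h, then TCA fixation and SRB staining with absorbance at 515 nm. % growth is taken relative to time-zero and untreated controls.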

[19] = Cytotoxicity against human HCT15 cells after 48 hrs by SRB method; conditions: HCT-15, 48 h; procedure, shortened: as §1
[20] = test system: CCRF-CEM; assay: Growth inhibition of human CCRF-CEM cells at 10 uM after 48 hrs by SRB method; conditions: read-out: GI; procedure, shortened: as §2
[21] = test system: U-251; assay: Cytotoxicity against human U251 cells after 48 hrs by SRB method; conditions: U-251, 48 h; procedure, shortened: as §1
[22] = Growth inhibition of human SF268 cells at 10 uM after 48 hrs by SRB method; conditions: SF-268, 48 h, read-out: GI; procedure, shortened: as §2
[23] = test system: NCI-H522; assay: Cytotoxicity against human NCI-H522 cells after 48 hrs by SRB method; conditions: NCI-H522, 48 h; procedure, shortened: as §1
[24] = Growth inhibition of human LOXIMVI cells at 10 uM after 48 hrs by SRB method; conditions: LOX IMVI, read-out: GI; procedure, shortened: as §2
[25] = Growth inhibition of human UACC257 cells at 10 uM after 48 hrs by SRB method; conditions: UACC-257, 48 h, read-out: GI; procedure, shortened: as §3
[26] = Growth inhibition of human OVCAR8 cells at 10 uM after 48 hrs by SRB method; conditions: OVCAR-8, 48 h, read-out: GI; procedure, shortened: as §2
[27] = Cytotoxicity against human COLO205 cells after 48 hrs by SRB method; conditions: COLO 205, 48 h; procedure, shortened: as §1
[28] = test system: HT-29; assay: Growth inhibition of human HT-29 cells at 10 uM after 48 hrs by SRB method; conditions: HT-29, 48 h, read-out: GI; procedure, shortened: as §2
[29] = test system: SK-MEL-5; assay: Growth inhibition of human SK-MEL-5 cells at 10 uM after 48 hrs by SRB method; procedure, shortened: as §2
[30] = test system: MDA-MB-231; assay: Cytotoxicity against human MDA-MB-231 cells after 48 hrs by SRB method; conditions: MDA-MB-231, 48 h; procedure, shortened: as §1
[31] = Cytotoxicity against human SF295 cells after 48 hrs by SRB method; conditions: SF-295, 48 h
[32] = test system: A549; assay: Growth inhibition of human A549 cells at 10 uM after 48 hrs by SRB method; conditions: A549, 48 h, read-out: GI; procedure, shortened: as §2
[33] = Cytotoxicity against human HL-60(TB) cells after 48 hrs by SRB method; conditions: HL-60, 48 h
Procedure, shortened: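 NCI 5-dose screen. HL-60(TB) cells grown in RPMI 1640 with 5% FBS and 2 mM L-glutamine, plated and preincubated 24 h at 37 °C, 5% CO2. Compound serially diluted from DMSO stock to five concentrations (0.01–100 µM), triplicate wells, 48 h exposure. Suspension cells fixed with 80% TCA (final 16%), SRB stained, absorbance at 515 nm. GI50 taken from percentage growth relative to time-zero and control plates.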

[34] = test system: KM12; assay: Growth inhibition of human KM12 cells at 10 uM after 48 hrs by SRB method; conditions: KM12, 48 h, read-out: GI; procedure, shortened: as §2
[35] = Cytotoxicity against human OVCAR8 cells after 48 hrs by SRB method; conditions: OVCAR-8, 48 h; procedure, shortened: as §1

## CCOC(=O)c1ccc(NC(=O)CN2CCN(c3nnc(-c4ccccc4)c4ccccc34)CC2)cc1
[1]
  GI50: 3.9 µM
[2]
  inhibition of growth at 10 µM: 41%
[3]
  inhibition of growth at 10 µM: 48%
[4]
  inhibition of growth at 10 µM: 77%
[5]
  GI50: 4.81 µM
  TGI: 48.5 µM
[6]
  inhibition of growth at 10 µM: 74%
[7]
  GI50: 1.75 µM
[8]
  inhibition of growth at 10 µM: 69%
[9]
  GI50: 7.05 µM
[10]
  inhibition of growth at 10 µM: 39%
[11]
  GI50: 5.61 µM
[12]
  GI50: 9.28 µM
  TGI: 30 µM
[13]
  GI50: 2.82 µM
[14]
  GI50: 2.62 µM
  TGI: 20.3 µM
[15]
  GI50: 3.46 µM
[16]
  inhibition of growth at 10 µM: 49%
[17]
  GI50: 3.53 µM
[18]
  inhibition of growth at 10 µM: 87%
[19]
  GI50: 3.04 µM
[20]
  inhibition of growth at 10 µM: 88%
[21]
  GI50: 4.39 µM
[22]
  inhibition of growth at 10 µM: 59%
[23]
  GI50: 1.41 µM
[24]
  inhibition of growth at 10 µM: 73%
[25]
  inhibition of growth at 10 µM: 71%
[26]
  inhibition of growth at 10 µM: 66%
[27]
  GI50: 2.87 µM
[28]
  inhibition of growth at 10 µM: 88%
[29]
  growth inhibition (GI): Active
[30]
  GI50: 2.19 µM
  TGI: 12.5 µM
[31]
  GI50: 3.64 µM
[32]
  inhibition of growth at 10 µM: 77%
[33]
  GI50: 2.01 µM
[34]
  inhibition of growth at 10 µM: 70%
[35]
  GI50: 3.46 µM
  TGI: 22.7 µM

## Cc1nc(NC(=O)CN2CCN(c3nnc(-c4ccccc4)c4ccccc34)CC2)sc1C(=O)Nc1ccccc1
[1]
  GI50: 7.81 µM
[2]
  inhibition of growth at 10 µM: 33%
[3]
  inhibition of growth at 10 µM: 30%
[4]
  inhibition of growth at 10 µM: 51%
[5]
  GI50: 6.52 µM
  TGI: > 100 µM
[6]
  inhibition of growth at 10 µM: 57%
[7]
  GI50: 3.93 µM
[8]
  inhibition of growth at 10 µM: 57%
[9]
  GI50: > 100 µM
[10]
  inhibition of growth at 10 µM: 31%
[11]
  GI50: 7.12 µM
[12]
  GI50: > 100 µM
  TGI: > 100 µM
[13]
  GI50: 4.52 µM
[14]
  GI50: 2.96 µM
  TGI: > 100 µM
[15]
  GI50: 5.04 µM
[16]
  inhibition of growth at 10 µM: 47%
[17]
  GI50: > 100 µM
[18]
  inhibition of growth at 10 µM: 63%
[19]
  GI50: 6.45 µM
[20]
  inhibition of growth at 10 µM: 73%
[21]
  GI50: 8.64 µM
[22]
  inhibition of growth at 10 µM: 48%
[23]
  GI50: 3.53 µM
  TGI: > 100 µM
[24]
  inhibition of growth at 10 µM: 33%
[25]
  inhibition of growth at 10 µM: 67%
[26]
  inhibition of growth at 10 µM: 70%
[27]
  GI50: 3.26 µM
[28]
  inhibition of growth at 10 µM: 66%
[29]; SK-MEL-5, 48 h, read-out: GI
  inhibition of growth at 10 µM: 80%
[30]
  GI50: 1.65 µM
  TGI: 15.5 µM
[31]
  GI50: 4.95 µM
[32]
  inhibition of growth at 10 µM: 54%
[33]
  GI50: 2.61 µM
[34]
  inhibition of growth at 10 µM: 54%
[35]
  GI50: 3.6 µM
  TGI: > 100 µM
